{"data": "Measurements from different studies", "cell line": "WI-38", "observed": "cell growth or viability", "note": "Lines come from different studies, so protocols differ."}
{"SMILES": "CN(C)CCCOc1cc(NC(=O)c2cccc(C(=O)Nc3cc(OCCCN(C)C)c4ccccc4n3)n2)nc2ccccc12", "assay": "ATP luminescence", "conditions": "72 h", "measurement": "IC50", "result": "2.1 µM"}
{"SMILES": "COc1cc(Nc2nc(C#N)cc3c(-c4ccccc4)n[nH]c23)cc(OC)c1OC", "assay": "MTS", "conditions": "48 h", "measurement": "IC50", "result": "> 10 µM"}
{"SMILES": "C#CCOc1cc(C(=O)Nc2cc(OCCN)c3ccccc3n2)nc(C(=O)Nc2cc(OCCN)c3ccccc3n2)c1", "assay": "ATP luminescence", "conditions": "72 h", "measurement": "IC50", "result": "4 µM"}
{"SMILES": "Cc1nc(Nc2ncc(C(=O)Nc3c(C)cccc3Cl)s2)cc(N2CCN(CCO)CC2)n1", "assay": "MTT", "conditions": "72 h", "measurement": "EC50", "result": "0.7 µM"}
{"SMILES": "N#Cc1cc2c(-c3ccccc3)n[nH]c2c(Nc2ccccc2)n1", "assay": "MTS", "conditions": "48 h", "measurement": "IC50", "result": "> 10 µM"}
{"SMILES": "CS(=O)(=O)CCNCc1ccc(-c2ccc3ncnc(Nc4ccc(OCc5cccc(F)c5)c(Cl)c4)c3c2)o1", "assay": "MTT", "conditions": "72 h", "measurement": "EC50", "result": "32 µM"}
{"SMILES": "c1ccc(CNCc2cc3c(-c4ccccc4)n[nH]c3c(Nc3ccccc3)n2)cc1", "assay": "MTS", "conditions": "48 h", "measurement": "IC50", "result": "8.2 µM"}
{"SMILES": "CN(C)CCCOc1cc(NC(=O)c2cc(Cl)cc(C(=O)Nc3cc(OCCCN(C)C)c4ccccc4n3)n2)nc2ccccc12", "assay": "ATP luminescence", "conditions": "72 h", "measurement": "IC50", "result": "3.6 µM"}
{"SMILES": "Cc1cccc(-n2ncc(Br)c(Br)c2=O)c1", "assay": "resazurin", "conditions": "96 h", "measurement": "IC50", "result": "2.61 µM"}
{"SMILES": "C=C(c1ccc(C(=O)O)cc1)c1cc2c(cc1C)C(C)(C)CCC2(C)C", "assay": "MTT", "conditions": "72 h", "measurement": "EC50", "result": "76 µM"}
